Test [1] relates to HepG2. Nature of the test: Cytotoxicity against HepG2.2.15 cells. The test is classed as functional. The conditions noted are these: Homo sapiens. A digest of the protocol:
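HepG 2.2.15 cells exposed to compound; CC50 taken as the concentration required for 50% extinction of the cells.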

Test [2] deals with HepG2. Nature of the test: Selectivity index, CC50 for HepG2.2.15 cells/IC50 for HBV. The test is classed as functional. A digest of the protocol:
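Ratio CC50/IC50. CC50 is the concentration giving 50% extinction of HepG 2.2.15 cells. IC50 is the concentration giving 50% inhibition of cytoplasmic HBV-DNA synthesis.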

In a further test the test system is Hepatitis B virus. Nature of the test: Inhibition of HBV DNA replication. Type of test: functional, organism-based. A digest of the protocol: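 Antiviral assay in HepG 2.2.15 cells; read-out is cytoplasmic HBV-DNA synthesis. IC50 is the concentration giving 50% inhibition of HBV DNA synthesis.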

The values that follow come from ChEMBL document CHEMBL1138932, “Synthesis and anti-hepatitis B virus activity of novel benzimidazole derivatives” (J Med Chem, 2006).

pIC50: −log10 of the molar value. The source made the active and inactive calls. The calls are words filed in the database; no cut-off is given here.

In the test on HepG2 [1], `Nc1ncnc2c1ncn2CCOCP(=O)(O)O` [ADEFOVIR] yielded a CC50 of 203 µM. The molecule further showed a Selectivity index with HepG2 [2] of 156. The same molecule had a negative logarithm of the IC50 (pIC50) in the test with Hepatitis B virus of 5.89.

In the case of `O=C1c2ccccc2C(=O)N1CCc1nc2cc(F)c(F)cc2n1S(=O)(=O)c1ccccc1[N+](=O)[O-]`, half-maximal cytotoxicity with HepG2 [1] (CC50) was put at 77 µM. This molecule also came in with a Selectivity index in the test on HepG2 [2] of 120. The molecule also showed a negative-log IC50 (pIC50) in the test on Hepatitis B virus of 6.19.

With `Cc1ccc(S(=O)(=O)n2c(CCN3C(=O)C=CC3=O)nc3cc(Cl)c(Cl)cc32)cc1`, in the test with HepG2 [1], it took 33 µM to reach half-maximal cytotoxicity (CC50). In addition, the Selectivity index in the test on HepG2 [2] stood at 49. This molecule also gave a pIC50 in the test with Hepatitis B virus of 6.17.

Molecule `Cc1ccc(Cn2c(CCN)nc3cc(Cl)c(Cl)cc32)cc1` gave a 50% cytotoxic concentration (CC50) in the test with HepG2 [1] of 4 µM. Moreover, in the test on HepG2 [2], the Selectivity index was 3. In addition, the pIC50 in the test with Hepatitis B virus was 5.85.

With `Cn1c(CCc2cccs2)nc2cc(Cl)c(Cl)cc21`, in the test with HepG2 [1], half-maximal cytotoxicity (CC50) was put at 16 µM. Besides, in the test on Hepatitis B virus, the outcome was inactive.

In the test on HepG2 [1], `O=C1c2ccccc2C(=O)N1CCc1nc2ccccc2n1S(=O)(=O)c1cccc(C(F)(F)F)c1` registered a CC50 of 10 µM. The Selectivity index with HepG2 [2] was 0.3. The molecule also showed a pIC50 in the test with Hepatitis B virus of 4.52.

As for `O=C1c2ccccc2C(=O)N1CCc1nc2ccccc2n1S(=O)(=O)c1ccccc1`, the CC50 in the test with HepG2 [1] came out at 28 µM. For the same molecule, the Selectivity index in the test on HepG2 [2] is 13. The negative-log IC50 (pIC50) with Hepatitis B virus was 5.66.

Take `O=C1c2ccccc2C(=O)N1CCc1nc2cc(F)c(F)cc2n1S(=O)(=O)c1ccc(C(F)(F)F)cc1`: in the test with HepG2 [1], the half-maximal cytotoxic concentration (CC50) amounted to 11 µM. For the same molecule, the Selectivity index in the test on HepG2 [2] is recorded as 3. The same molecule had a pIC50 in the test on Hepatitis B virus of 5.49.

`Cc1ccc(S(=O)(=O)n2c(CCN3C(=O)c4ccccc4C3=O)nc3ccccc32)cc1` registered a cytotoxic concentration (CC50) with HepG2 [1] of 164 µM. This molecule also had a Selectivity index in the test with HepG2 [2] of 75. The molecule further had a negative logarithm of the IC50 (pIC50) with Hepatitis B virus of 5.66.

Take `O=C1c2ccccc2C(=O)N1CCc1nc2cc(Cl)c(Cl)cc2n1S(=O)(=O)c1ccc([N+](=O)[O-])cc1`: the CC50 in the test on HepG2 [1] worked out at 181 µM. In the test on HepG2 [2], this molecule displayed a Selectivity index of 4. This molecule also had a pIC50 in the test on Hepatitis B virus of 4.30.

`Cn1c(CCc2ccccc2)nc2cc(Cl)c(Cl)cc21` registered a 50% cytotoxic concentration (CC50) with HepG2 [1] of 15.3 µM. The result in the test with Hepatitis B virus was inactive.

For the molecule `CCCc1nc2cc(Cl)c(Cl)cc2n1C`, the midpoint of cytotoxicity in the test with HepG2 [1], the CC50, lay at 24.6 µM. Besides, the Selectivity index in the test with HepG2 [2] amounted to 6. In the test with Hepatitis B virus, this molecule showed a negative logarithm of the IC50 (pIC50) of 5.41.

In turn, `Cc1ccc(C(=O)n2c(CCN3C(=O)c4ccccc4C3=O)nc3cc(Cl)c(Cl)cc32)cc1` yielded a half-maximal cytotoxic concentration (CC50) in the test with HepG2 [1] of over 1000 µM. The molecule also registered a Selectivity index in the test on HepG2 [2] of over 19. The pIC50 in the test with Hepatitis B virus was 4.27.

Molecule `O=C1c2ccccc2C(=O)N1CCc1nc2cc(Cl)c(Cl)cc2[nH]1` registered a 50% cytotoxic concentration (CC50) in the test on HepG2 [1] of 330 µM. Moreover, the Selectivity index in the test with HepG2 [2] is given as 1. In the test on Hepatitis B virus, this molecule had a pIC50 of 3.52.

In the test on HepG2 [1], `Cc1ccc(S(=O)(=O)n2c(CCCN3C(=O)c4ccccc4C3=O)nc3cc(Cl)c(Cl)cc32)cc1` registered a CC50 of 13 µM. This molecule also yielded a Selectivity index in the test on HepG2 [2] of 38. In addition, in the test on Hepatitis B virus, the pIC50 is 6.47.

Regarding `Cc1ccc(S(=O)(=O)n2c(CCN3C(=O)c4ccccc4C3=O)nc3cc(F)c(F)cc32)cc1`, the 50% cytotoxic concentration (CC50) in the test with HepG2 [1] came to 31 µM. The molecule also displayed a Selectivity index in the test with HepG2 [2] of 26. Moreover, the negative-log IC50 (pIC50) in the test with Hepatitis B virus is 5.92.

On to `CS(=O)(=O)n1c(CCN2C(=O)c3ccccc3C2=O)nc2cc(Cl)c(Cl)cc21`, for which the CC50 in the test with HepG2 [1] was determined as 175 µM. For the same molecule, the result with Hepatitis B virus was inactive.

In the test on HepG2 [1], `Cc1ccc(Cn2c(CCN3C(=O)c4ccccc4C3=O)nc3cc(Cl)c(Cl)cc32)cc1` had a CC50 of over 500 µM. In addition, in the test with HepG2 [2], the Selectivity index is on record as over 714. The molecule further gave a pIC50 in the test on Hepatitis B virus of 6.15.

On to `Cc1ccc(S(=O)(=O)n2c(CN3C(=O)c4ccccc4C3=O)nc3cc(Cl)c(Cl)cc32)cc1`, for which, in the test on HepG2 [1], the midpoint of cytotoxicity, the CC50, lay at 90 µM. The Selectivity index in the test on HepG2 [2] was determined as 180. In the test on Hepatitis B virus, this molecule had a pIC50 of 6.30.

In the test on HepG2 [1], `Nc1ccn([C@@H]2CS[C@H](CO)O2)c(=O)n1` [LAMIVUDINE] gave a CC50 of over 1000 µM. The molecule further showed a Selectivity index in the test on HepG2 [2] of over 2632. Also, the negative-log IC50 (pIC50) in the test with Hepatitis B virus is 6.42.

As to `Cn1c(CCN2C(=O)c3ccccc3C2=O)nc2cc(Cl)c(Cl)cc21`, the CC50 in the test with HepG2 [1] was over 1000 µM. In addition, in the test on HepG2 [2], the Selectivity index was over 1111. In the test with Hepatitis B virus, this molecule gave a pIC50 of 6.05.

In the test with HepG2 [1], `Cn1c(CCC2CCCCC2)nc2cc(Cl)c(Cl)cc21` returned a 50% cytotoxic concentration (CC50) of over 500 µM. In addition, in the test on HepG2 [2], the Selectivity index was over 27. This molecule had a pIC50 in the test on Hepatitis B virus of 4.73.

Take `Cc1ccc(S(=O)(=O)n2c(CCN3C(=O)c4ccccc4C3=O)nc3cc(Cl)c(Cl)cc32)cc1`: it took 867 µM to reach half-maximal cytotoxicity in the test with HepG2 [1] (CC50). In the test with HepG2 [2], the Selectivity index was found to be 299. The negative-log IC50 (pIC50) in the test on Hepatitis B virus is 5.54.

In the test with HepG2 [1], `O=C1c2ccccc2C(=O)N1CCc1nc2cc(F)c(F)cc2n1S(=O)(=O)c1cccc([N+](=O)[O-])c1` returned a CC50 of 10 µM. In the test on HepG2 [2], this molecule registered a Selectivity index of 71. In the test on Hepatitis B virus, the pIC50 was 6.85.

Molecule `Cn1c(CCc2ccco2)nc2cc(Cl)c(Cl)cc21` had a 50% cytotoxic concentration (CC50) in the test on HepG2 [1] of 5.9 µM. Further, the outcome with Hepatitis B virus was inactive.

`COc1ccc(S(=O)(=O)n2c(CCN3C(=O)c4ccccc4C3=O)nc3cc(Cl)c(Cl)cc32)cc1` displayed a CC50 in the test with HepG2 [1] of 189 µM. The Selectivity index in the test on HepG2 [2] was found to be 26. The molecule also gave a pIC50 with Hepatitis B virus of 5.14.

In the test with HepG2 [1], `Cc1ccc(S(=O)(=O)n2c(N3C(=O)c4ccccc4C3=O)nc3cc(Cl)c(Cl)cc32)cc1` returned a 50% cytotoxic concentration (CC50) of 122 µM. In the test with HepG2 [2], this molecule showed a Selectivity index of 6. Besides, in the test with Hepatitis B virus, the pIC50 is 4.71.

As for `Cc1ccc(S(=O)(=O)n2c(CCN3Cc4ccccc4C3=O)nc3cc(Cl)c(Cl)cc32)cc1`, half-maximal cytotoxicity with HepG2 [1] (CC50) was put at 23 µM. The Selectivity index in the test on HepG2 [2] was 7. In addition, the negative-log IC50 (pIC50) in the test on Hepatitis B virus is 5.47.

In the case of `Cn1c(CCC2CCCO2)nc2cc(Cl)c(Cl)cc21` (centres undefined), it took 56 µM to reach half-maximal cytotoxicity with HepG2 [1] (CC50). In addition, the Selectivity index in the test with HepG2 [2] came to 5. The same molecule showed a negative-log IC50 (pIC50) in the test on Hepatitis B virus of 4.99.

In the case of `Cn1c(CCc2ccncc2)nc2cc(Cl)c(Cl)cc21`, the midpoint of cytotoxicity in the test with HepG2 [1], the CC50, lay at 35.8 µM. Besides, the Selectivity index in the test on HepG2 [2] was determined as 8. Besides, the negative-log IC50 (pIC50) in the test with Hepatitis B virus was 5.34.

In the test on HepG2 [1], `CC(C)c1ccc(S(=O)(=O)n2c(CCN3C(=O)c4ccccc4C3=O)nc3cc(Cl)c(Cl)cc32)cc1` registered a 50% cytotoxic concentration (CC50) of 17 µM. The same molecule came in with a Selectivity index with HepG2 [2] of 24. In the test on Hepatitis B virus, this molecule had a negative-log IC50 (pIC50) of 6.15.
